Values after ≈ are worked out from the molar mass of the structure shown. Active and inactive are the calls of the source. The rule behind the calls is not given here.
Columns and labels:
[1] = system: Staphylococcus aureus; assay: Antibacterial activity against methicillin-resistant Staphylococcus aureus 8-8S after 48 hrs by broth microdilution method; format: functional
[2] = system: Enterococcus faecium; assay: Antibacterial activity against vancomycin-resistant Enterococcus faecium F935 expressing VanA assessed as reduction of bacterial count by time kill assay; format: functional, organism-based
Procedure, shortened: (§1)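 Time-kill in LB broth with multiples of the broth microdilution MIC (1/2 to 8× MIC). Starting inoculum about 5 × 10^5 CFU/mL, incubated at 35 °C. Samples taken at 0, 2, 4, 6 and 24 h, dilution-plated on LB agar, and counted after 24 h. Detection limit 100 CFU/mL.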

[3] = system: Enterococcus faecium; assay: Ratio of MBC to MIC for vancomycin-resistant Enterococcus faecium F935 expressing VanA; format: functional
[4] = system: OVCAR-3; assay: Cytotoxicity against human OVCAR-3 cells after 48 hrs by MTT assay; format: functional; settings: OVCAR-3, 48 h, read-out: CD50 (the source's name)
Procedure, shortened: (§2)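 Cells seeded at 5 × 10^3 per well, grown 24 h, then given 2-fold dilutions of sample for 48 h. Medium replaced with serum-free medium, MTT added (5 mg/mL stock) for 2 h at 37 °C, formazan dissolved in DMSO, OD read at 550 nm. CD50 is the concentration giving 50% reduction in net cell increase. Quadruplicate, repeated at least twice.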

[5] = system: Staphylococcus aureus; assay: Antibacterial activity against methicillin-resistant Staphylococcus aureus 8-8S after 24 hrs by broth microdilution method; format: functional
Procedure, shortened: (§3)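 2-fold serial dilutions of test agent in […], DMSO under 5% final. Inoculum about 5 × 10^5 CFU/mL, confirmed by LB agar plating. Incubated 24 h at 35 °C in ambient air. MIC is the lowest concentration with no visible growth. Three repeats; oxacillin, vancomycin and chloramphenicol as positive controls.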

[6] = system: Pseudomonas aeruginosa; assay: Antibacterial activity against Pseudomonas aeruginosa up to 100 ug/mL after 24 hrs by broth microdilution method; format: functional, organism-based
Procedure, shortened: (§4)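 Broth microdilution with 2-fold serial dilutions in LB broth, compounds from DMSO stocks (DMSO below 5% final), inoculum about 5 × 10^5 CFU/mL. Incubated 24 h at 35 °C in ambient air. MIC is the lowest concentration with no visible growth. Experiments repeated three times.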

[7] = system: Enterococcus faecalis; assay: Antibacterial activity against Enterococcus faecalis after 48 hrs by broth microdilution method; format: functional
[8] = system: Staphylococcus aureus; assay: Antibacterial activity against methicillin-resistant Staphylococcus aureus 8-8S assessed as reduction of bacterial count at MIC within 2 hrs by time kill assay; format: functional, organism-based
Procedure, shortened: (§5)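 Time-kill in Mueller-Hinton broth with multiples of the broth microdilution MIC. Starting inoculum about 5 × 10^5 CFU/mL, incubated at 35 °C. Samples taken at 0, 2, 4, 6 and 24 h, dilution-plated on LB agar, and counted after 24 h. Detection limit 100 CFU/mL; bactericidal means 3 log or greater reduction.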

[9] = system: Enterococcus faecium; assay: Antibacterial activity against vancomycin-resistant Enterococcus faecium F935 expressing VanA after 24 hrs by broth microdilution method; format: functional; settings: F935, 24 h
Procedure, shortened: (§6)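 2-fold serial dilutions of test agent in LB broth, DMSO under 5% final. Inoculum about 5 × 10^5 CFU/mL, confirmed by LB agar plating. Incubated 24 h at 35 °C in ambient air. MIC is the lowest concentration with no visible growth. Three repeats; oxacillin, vancomycin and chloramphenicol as positive controls.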

[10] = system: Staphylococcus aureus; assay: Antibacterial activity against Staphylococcus aureus after 48 hrs by broth microdilution method; format: functional
[11] = system: Staphylococcus aureus; assay: Antibacterial activity against methicillin-resistant Staphylococcus aureus 8-8S assessed as reduction of bacterial count at 0.5 MIC within 2 hrs by time kill assay; format: functional; parameters: scale not given: the % may be the effect or the level left; procedure, shortened: as §5
[12] = system: Escherichia coli; assay: Antibacterial activity against Escherichia coli up to 100 ug/mL after 24 hrs by broth microdilution method; format: functional, organism-based; procedure, shortened: as §4
[13] = system: Enterococcus faecalis; assay: Antibacterial activity against vancomycin-resistant Enterococcus faecalis CKU-17 expressing VanB assessed as reduction of bacterial count by time kill assay; format: functional, organism-based; procedure, shortened: as §1
[14] = system: Enterococcus faecalis; assay: Antibacterial activity against Enterococcus faecalis after 24 hrs by broth microdilution method; format: functional; procedure, shortened: as §6
[15] = system: Staphylococcus aureus; assay: Ratio of MBC to MIC for Staphylococcus aureus; format: functional
[16] = system: HepG2; assay: Cytotoxicity against human HepG2 cells after 48 hrs by MTT assay; format: functional; settings: HepG2, 48 h, read-out: CD50 (the source's name); procedure, shortened: as §2
[17] = system: Enterococcus faecium; assay: Antibacterial activity against vancomycin-resistant Enterococcus faecium F935 expressing VanA after 48 hrs by broth microdilution method; format: functional; settings: F935, 48 h
[18] = system: Staphylococcus aureus; assay: Antibacterial activity against Staphylococcus aureus after 24 hrs by broth microdilution method; format: functional; procedure, shortened: as §3
[19] = system: Enterococcus faecalis; assay: Ratio of MBC to MIC for Enterococcus faecalis; format: functional
[20] = system: Enterococcus faecalis; assay: Antibacterial activity against vancomycin-resistant Enterococcus faecalis CKU-17 expressing VanB after 24 hrs by broth microdilution method; format: functional; settings: CKU-17, 24 h; procedure, shortened: as §6
[21] = system: HeLa; assay: Cytotoxicity against human HeLa cells after 48 hrs by MTT assay; format: functional; settings: read-out: CD50 (the source's name); procedure, shortened: as §2
[22] = system: Enterococcus faecalis; assay: Antibacterial activity against vancomycin-resistant Enterococcus faecalis CKU-17 expressing VanB after 48 hrs by broth microdilution method; format: functional; settings: CKU-17, 48 h
[23] = system: Enterococcus faecalis; assay: Antibacterial activity against vancomycin-resistant Enterococcus faecalis CKU-17 expressing VanB assessed as reduction of bacterial count at MIC up to 6 hrs by time kill assay; format: functional, organism-based; procedure, shortened: as §1
[24] = system: Enterococcus faecium; assay: Antibacterial activity against vancomycin-resistant Enterococcus faecium F935 expressing VanA assessed as reduction of bacterial count at >=2 times MIC concentration within 4 hrs by time kill assay; format: functional, organism-based; procedure, shortened: as §1
[25] = system: Enterococcus faecium; assay: Antibacterial activity against vancomycin-resistant Enterococcus faecium F935 expressing VanA assessed as reduction of bacterial count at MIC up to 6 hrs by time kill assay; format: functional, organism-based; procedure, shortened: as §1
[26] = system: Enterococcus faecalis; assay: Antibacterial activity against vancomycin-resistant Enterococcus faecalis CKU-17 expressing VanB assessed as reduction of bacterial count at >=2 times MIC within 4 hrs by time kill assay; format: functional, organism-based; procedure, shortened: as §1
[27] = system: Enterococcus faecalis; assay: Ratio of MBC to MIC for vancomycin-resistant Enterococcus faecalis CKU-17 expressing VanB; format: functional
[28] = system: Staphylococcus aureus; assay: Ratio of MBC to MIC for methicillin-resistant Staphylococcus aureus 8-8S; format: functional

| SMILES | MBC [1] [µg/mL] | Ratio [3] | CC50 [4] [µg/mL] | MIC [5] [µg/mL] | Activity [6] | MBC [7] [µg/mL] | MIC [9] [µg/mL] | MBC [10] [µg/mL] | Activity [12] | MIC [14] [µg/mL] | Ratio [15] | CC50 [16] [µg/mL] | MBC [17] [µg/mL] | MIC [18] [µg/mL] | Ratio [19] | MIC [20] [µg/mL] | CC50 [21] [µg/mL] | MBC [22] [µg/mL] | further results |
| --- | --- | --- | --- | --- | --- | --- | --- | --- | --- | --- | --- | --- | --- | --- | --- | --- | --- | --- | --- |
| CC(=O)O[C@@H](CC=C(C)C)C1=CC(=O)c2c(O)ccc(O)c2C1=O [ACETYLALKANNIN] | 1.56 (≈ 4.72 µM) | <=2 | 1.5 (≈ 4.54 µM) | 1.56 (≈ 4.72 µM) | inactive | 3.13 (≈ 9.48 µM) | 6.25 (≈ 18.9 µM) | 1.56 (≈ 4.72 µM) | inactive | 3.13 (≈ 9.48 µM) | <=2 | 2 (≈ 6.05 µM) | 6.25 (≈ 18.9 µM) | 1.56 (≈ 4.72 µM) | <=2 | 6.25 (≈ 18.9 µM) | 1.5 (≈ 4.54 µM) | 6.25 (≈ 18.9 µM) | Activity [2]: Dose-dependent effect; Activity [8]: Active; Activity [11]: >=99.9%; Activity [13]: Dose-dependent effect |
| CC(C)=CC[C@H](O)C1=CC(=O)c2c(O)ccc(O)c2C1=O [ALKANNIN] | 12.5 (≈ 43.4 µM) | <=2 | 0.8 (≈ 2.77 µM) | 6.25 (≈ 21.7 µM) | inactive | 50 (≈ 173 µM) | 50 (≈ 173 µM) | 12.5 (≈ 43.4 µM) | inactive | 50 (≈ 173 µM) | <=2 | 1 (≈ 3.47 µM) | 50 (≈ 173 µM) | 6.25 (≈ 21.7 µM) | <=2 | 25 (≈ 86.7 µM) | 0.8 (≈ 2.77 µM) | 50 (≈ 173 µM) | – |
| CC(C)=CC[C@H](OC(=O)C(C)C)C1=CC(=O)c2c(O)ccc(O)c2C1=O [ISOBUTYLALKANNIN] | 3.13 (≈ 8.73 µM) | <=2 | 2 (≈ 5.58 µM) | 1.56 (≈ 4.35 µM) | inactive | 3.13 (≈ 8.73 µM) | 3.13 (≈ 8.73 µM) | 1.56 (≈ 4.35 µM) | inactive | 3.13 (≈ 8.73 µM) | <=2 | 4 (≈ 11.2 µM) | 3.13 (≈ 8.73 µM) | 1.56 (≈ 4.35 µM) | <=2 | 3.13 (≈ 8.73 µM) | 5.4 (≈ 15.1 µM) | 6.25 (≈ 17.4 µM) | – |
| CC(C)=CC[C@H](OC(=O)CC(C)C)C1=CC(=O)c2c(O)ccc(O)c2C1=O [ISOVALERYL ALKANNIN] | 3.13 (≈ 8.4 µM) | <=2 | 0.9 (≈ 2.42 µM) | 3.13 (≈ 8.4 µM) | inactive | 3.13 (≈ 8.4 µM) | 3.13 (≈ 8.4 µM) | 1.56 (≈ 4.19 µM) | inactive | 3.13 (≈ 8.4 µM) | <=2 | 2.2 (≈ 5.91 µM) | 3.13 (≈ 8.4 µM) | 1.56 (≈ 4.19 µM) | <=2 | 3.13 (≈ 8.4 µM) | 1.7 (≈ 4.56 µM) | 3.13 (≈ 8.4 µM) | Activity [23]: Active; Activity [24]: Active; Activity [25]: Active; Activity [26]: Active |
| CC1=CC(=O)c2c(O)cccc2C1=O [PLUMBAGIN] | 25 (≈ 133 µM) | >=4 | – | 3.13 (≈ 16.6 µM) | – | 100 (≈ 531 µM) | 12.5 (≈ 66.4 µM) | 25 (≈ 133 µM) | – | 25 (≈ 133 µM) | >=4 | – | 50 (≈ 266 µM) | 3.13 (≈ 16.6 µM) | >=4 | 12.5 (≈ 66.4 µM) | – | 50 (≈ 266 µM) | Ratio [27]: >=4; Ratio [28]: >=4 |
